Experimental data: ChEMBL document CHEMBL1152649, “Synthesis, cytotoxicity and human telomerase inhibition activities of a series of 1,2-heteroannelated anthraquinones and anthra[1,2-d]imidazole-6,11-dione homologues” (2009)
Active and inactive are the calls of the source. The calls are words filed in the database; no cut-off is given here.

Columns and labels:
EKVX = assay: Antiproliferative activity against human EKVX cells assessed as cell growth at 10 uM; format: functional; details: read-out: Activity
In short: (§1)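 NCI 60 cell line panel, single-dose screen (10^-5 M) run by the developmental therapeutics program protocol. Results are given as growth percent of treated cells relative to untreated control cells for each line.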

786-0 = assay: Antiproliferative activity against human 786-0 cells assessed as cell growth at 10 uM; format: functional; details: read-out: Activity; in short: as §1
SR = assay: Antiproliferative activity against human SR cells assessed as cell growth at 10 uM; format: functional; details: read-out: Activity
In short: (§2)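 NCI 60 cell line panel, single dose (10^-5 M), run per the Developmental Therapeutics Program protocol (one dose mean graph). Each result is the growth percentage of treated cells relative to untreated control cells.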

[1] = Antiproliferative activity against human RPMI8266 cells assessed as cell growth at 10 uM; format: functional; details: read-out: Activity; in short: as §1
SNB-19 = assay: Antiproliferative activity against human SNB19 cells assessed as cell growth at 10 uM; format: functional; details: read-out: Activity; in short: as §1
K562 = assay: Antiproliferative activity against human K562 cells assessed as cell growth at 10 uM; format: functional; details: read-out: Activity; in short: as §1
[2] = Cytotoxicity against human H1299 cells at 1 uM after 48 hrs by MTT assay; format: functional; details: NCI-H1299, 48 h
In short: (§3)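 H1299 non-small cell lung cancer cells were grown in RPMI 1640 with 10% FBS, penicillin and streptomycin at 37 °C under 5% CO2. About 2 × 10³ cells per well were seeded and left 24 h. Compounds were dissolved fresh in DMSO, diluted into complete medium and applied for 48 h. MTT was then added for 4 h at 37 °C, followed by lysis buffer (20% SDS, 50% DMF) for 16 h, and absorbance was read at 550 nm.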

NCI-H322M = assay: Antiproliferative activity against human NCI-H322M cells assessed as cell growth at 10 uM; format: functional; details: read-out: Activity; in short: as §1
[3] = Antiproliferative activity against human Hs 578T cells assessed as cell growth at 10 uM; format: functional; details: read-out: Activity; in short: as §1
NCI-H23 = assay: Antiproliferative activity against human NCI-H23 cells assessed as cell growth at 10 uM; format: functional; details: read-out: Activity; in short: as §1
NCI-H226 = assay: Antiproliferative activity against human NCI-H226 cells assessed as cell growth at 10 uM; format: functional; details: read-out: Activity; in short: as §1
COLO 205 = assay: Antiproliferative activity against human COLO205 cells assessed as cell growth at 10 uM; format: functional; details: read-out: Activity; in short: as §1
UACC-257 = assay: Antiproliferative activity against human UACC257 cells assessed as cell growth at 10 uM; format: functional; details: read-out: Activity; in short: as §2
A549 = assay: Antiproliferative activity against human A549 cells assessed as cell growth at 10 uM; format: functional; details: read-out: Activity; in short: as §1
DU-145 = assay: Antiproliferative activity against human DU145 cells assessed as cell growth at 10 uM; format: functional; details: read-out: Activity; in short: as §1
NCI-H460 = assay: Antiproliferative activity against human NCI-H460 cells assessed as cell growth at 10 uM; format: functional; details: read-out: Activity; in short: as §1
OVCAR-3 = assay: Antiproliferative activity against human OVCAR-3 cells assessed as cell growth at 10 uM; format: functional; details: read-out: Activity; in short: as §1
A498 = assay: Antiproliferative activity against human A498 cells assessed as cell growth at 10 uM; format: functional; details: read-out: Activity; in short: as §1
M14 = assay: Antiproliferative activity against human M14 cells assessed as cell growth at 10 uM; format: functional; details: read-out: Activity; in short: as §1
TK-10 = assay: Antiproliferative activity against human TK10 cells assessed as cell growth at 10 uM; format: functional; details: read-out: Activity; in short: as §2
HT-29 = assay: Antiproliferative activity against human HT-29 cells assessed as cell growth at 10 uM; format: functional; details: read-out: Activity; in short: as §1
OVCAR-5 = assay: Antiproliferative activity against human OVCAR5 cells assessed as cell growth at 10 uM; format: functional; details: read-out: Activity; in short: as §1
SN12C = assay: Antiproliferative activity against human SN12C cells assessed as cell growth at 10 uM; format: functional; details: read-out: Activity; in short: as §1
HOP-92 = assay: Antiproliferative activity against human HOP92 cells assessed as cell growth at 10 uM; format: functional; details: read-out: Activity; in short: as §1
[4] = biological target: Telomerase reverse transcriptase (Homo sapiens) (UniProt O14746); assay: Inhibition of TERT in human H1299 cells assessed as residual transcriptional activity at 100 uM after 24 hrs by SEAP reporter gene assay; values are per cent of control
Chain of Telomerase reverse transcriptase (Homo sapiens) (O14746 whole entry): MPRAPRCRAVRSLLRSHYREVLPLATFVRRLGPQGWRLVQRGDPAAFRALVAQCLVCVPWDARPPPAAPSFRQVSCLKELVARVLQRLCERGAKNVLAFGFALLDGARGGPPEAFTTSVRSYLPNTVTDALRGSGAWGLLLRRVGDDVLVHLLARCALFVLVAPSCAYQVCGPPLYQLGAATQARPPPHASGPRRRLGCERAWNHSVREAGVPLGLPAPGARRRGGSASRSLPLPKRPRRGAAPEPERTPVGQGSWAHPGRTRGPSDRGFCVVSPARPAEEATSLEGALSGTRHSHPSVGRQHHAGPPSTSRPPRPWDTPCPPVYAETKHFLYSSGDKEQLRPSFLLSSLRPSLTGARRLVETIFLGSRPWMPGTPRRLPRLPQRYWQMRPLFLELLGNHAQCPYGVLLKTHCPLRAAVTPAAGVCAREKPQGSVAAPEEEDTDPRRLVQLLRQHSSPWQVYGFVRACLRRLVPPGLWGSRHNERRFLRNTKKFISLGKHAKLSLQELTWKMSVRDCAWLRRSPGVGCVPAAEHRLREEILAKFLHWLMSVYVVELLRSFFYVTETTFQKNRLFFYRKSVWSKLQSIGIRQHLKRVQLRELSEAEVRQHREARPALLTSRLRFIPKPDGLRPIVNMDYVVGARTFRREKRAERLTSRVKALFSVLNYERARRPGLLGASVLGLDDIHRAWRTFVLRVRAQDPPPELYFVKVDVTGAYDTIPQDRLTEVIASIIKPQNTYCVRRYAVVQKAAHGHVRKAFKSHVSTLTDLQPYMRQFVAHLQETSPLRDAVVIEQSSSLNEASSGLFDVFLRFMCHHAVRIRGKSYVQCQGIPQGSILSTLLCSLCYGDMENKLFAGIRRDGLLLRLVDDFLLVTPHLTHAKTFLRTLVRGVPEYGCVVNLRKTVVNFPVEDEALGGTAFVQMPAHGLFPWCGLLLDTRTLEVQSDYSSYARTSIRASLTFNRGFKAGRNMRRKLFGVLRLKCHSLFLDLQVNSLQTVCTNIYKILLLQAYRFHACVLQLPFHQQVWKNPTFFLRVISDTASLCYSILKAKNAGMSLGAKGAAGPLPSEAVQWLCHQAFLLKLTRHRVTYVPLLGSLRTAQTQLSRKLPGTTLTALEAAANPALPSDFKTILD

HL-60(TB) = assay: Antiproliferative activity against human HL-60(TB) cells assessed as cell growth at 10 uM; format: functional; details: read-out: Activity
In short: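 NCI Developmental Therapeutics Program 60-cell-line one-dose screen at 10^-5 M. Readout is growth percentage of treated cells relative to untreated control cells.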

SK-MEL-2 = assay: Antiproliferative activity against human SK-MEL-2 cells assessed as cell growth at 10 uM; format: functional; details: read-out: Activity; in short: as §1
OVCAR-8 = assay: Antiproliferative activity against human OVCAR8 cells assessed as cell growth at 10 uM; format: functional; details: read-out: Activity; in short: as §1
HCC 2998 = assay: Antiproliferative activity against human HCC2998 cells assessed as cell growth at 10 uM; format: functional; details: read-out: Activity; in short: as §1
SK-OV-3 = assay: Antiproliferative activity against human SKOV3 cells assessed as cell growth at 10 uM; format: functional; details: read-out: Activity; in short: as §1
NCI/ADR-RES = assay: Antiproliferative activity against human NCI/ADR-RES cells assessed as cell growth at 10 uM; format: functional; details: read-out: Activity; in short: as §1
[5] = biological target: Telomerase reverse transcriptase (Homo sapiens) (UniProt O14746); assay: Inhibition of TERT in human H1299 cells assessed as residual transcriptional activity at 1 uM after 24 hrs by SEAP reporter gene assay; values are per cent of control
MCF7 = assay: Antiproliferative activity against human MCF7 cells assessed as cell growth at 10 uM; format: functional; details: read-out: Activity; in short: as §1
CCRF-CEM = assay: Antiproliferative activity against human CCRF-CEM cells assessed as cell growth at 10 uM; format: functional; details: read-out: Activity; in short: as §1
Malme-3M = assay: Antiproliferative activity against human MALME-3M cells assessed as cell growth at 10 uM; format: functional; details: read-out: Activity; in short: as §1
U-251 = assay: Antiproliferative activity against human U251 cells assessed as cell growth at 10 uM; format: functional; details: read-out: Activity; in short: as §2
SK-MEL-5 = assay: Antiproliferative activity against human SK-MEL-5 cells assessed as cell growth at 10 uM; format: functional; details: read-out: Activity; in short: as §1
SF-295 = assay: Antiproliferative activity against human SF295 cells assessed as cell growth at 10 uM; format: functional; details: read-out: Activity; in short: as §1
SK-MEL-28 = assay: Antiproliferative activity against human SK-MEL-28 cells assessed as cell growth at 10 uM; format: functional; details: read-out: Activity; in short: as §1
[6] = Cytotoxicity against human H1299 cells at 100 uM after 48 hrs by MTT assay; format: functional; details: NCI-H1299, 48 h; in short: as §3
[7] = biological target: Telomerase reverse transcriptase (Homo sapiens) (UniProt O14746); assay: Inhibition of telomerase in human H1299 cells up to 100 uM by TRAP assay; format: cell-based
In short: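 PCR-based telomeric repeat amplification protocol (TRAP). The telomerase source was total lysate of H1299 lung cancer cells, with protein measured against BSA standards. Controls were extract without inhibitor and RNase A-treated extract.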

T47D = assay: Antiproliferative activity against human T47D cells assessed as cell growth at 10 uM; format: functional; details: read-out: Activity; in short: as §2
[8] = Cytotoxicity against human H1299 cells at 10 uM after 48 hrs by MTT assay; format: functional; details: NCI-H1299, 48 h; in short: as §3

## CC1(C)Nc2ccc3c(c2N1)C(=O)c1ccccc1C3=O
EKVX
  growth at 10 µM: 63.1%
786-0
  growth at 10 µM: 86.2%
SR
  growth at 10 µM: 72.4%
[1]
  growth at 10 µM: 99.9%
SNB-19
  growth at 10 µM: 94.3%
K562
  growth at 10 µM: 101%
[2]
  viability at 1 µM: 98%
NCI-H322M
  growth at 10 µM: 79.7%
[3]
  growth at 10 µM: 68.4%
NCI-H23
  growth at 10 µM: 87%
NCI-H226
  growth at 10 µM: 89.7%
COLO 205
  growth at 10 µM: 90.6%
UACC-257
  growth at 10 µM: 118%
A549
  growth at 10 µM: 94.6%
DU-145
  growth at 10 µM: 76%
NCI-H460
  growth at 10 µM: 71.5%
OVCAR-3
  growth at 10 µM: 78.2%
A498
  growth at 10 µM: 80.6%
M14
  growth at 10 µM: 83.7%
TK-10
  growth at 10 µM: 62.4%
HT-29
  growth at 10 µM: 103%
OVCAR-5
  growth at 10 µM: 96.5%
SN12C
  growth at 10 µM: 92%
HOP-92
  growth at 10 µM: 5.1%
[4]
  residual activity: 9%
HL-60(TB)
  growth at 10 µM: 129%
SK-MEL-2
  growth at 10 µM: 8.04%
OVCAR-8
  growth at 10 µM: 90.2%
HCC 2998
  growth at 10 µM: 137%
SK-OV-3
  growth at 10 µM: 35.9%
NCI/ADR-RES
  growth at 10 µM: 103%
[5]
  residual activity: 96%
MCF7
  growth at 10 µM: 83.6%
CCRF-CEM
  growth at 10 µM: 74%
Malme-3M
  growth at 10 µM: 155%
U-251
  growth at 10 µM: 87.8%
SK-MEL-5
  growth at 10 µM: 86.5%
SF-295
  growth at 10 µM: 98%
SK-MEL-28
  growth at 10 µM: 129%
[6]
  viability at 100 µM: 31%
[7]
  inhibition: inactive
T47D
  growth at 10 µM: 83%
[8]
  viability at 10 µM: 93%
